In ChEMBL document CHEMBL1926550, “Synthesis and antibacterial activity of naphthyridone derivatives containing mono/difluoro-methyloxime pyrrolidine scaffolds” (2012):
In brackets after ≈: the same amount, converted by molar mass.

Key:
Type in all cases: functional
Escherichia coli [1] = assay: Antibacterial activity against Escherichia coli 10-1 after 18 hrs by two fold serial dilution method; details: 10-1, 18 h
Outline: (§1)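 Agar two-fold serial dilution in melted Mueller-Hinton agar, final concentrations 128 down to 0.008 μg/mL. Plates inoculated with 10⁴ cfu and incubated at 35 °C for 18 h. MIC taken as the lowest concentration giving no visible growth on the plate.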

Escherichia coli [2] = assay: Antibacterial activity against Escherichia coli 10-2 after 18 hrs by two fold serial dilution method; details: 10-2, 18 h; outline: as §1
Escherichia coli [3] = assay: Antibacterial activity against Escherichia coli 10-3 after 18 hrs by two fold serial dilution method; details: 10-3, 18 h; outline: as §1
Klebsiella pneumoniae [4] = assay: Antibacterial activity against Klebsiella pneumoniae 09-2 after 18 hrs by two fold serial dilution method; details: 09-2, 18 h; outline: as §1
Klebsiella pneumoniae [5] = assay: Antibacterial activity against Klebsiella pneumoniae 10-1 after 18 hrs by two fold serial dilution method; details: 10-1, 18 h; outline: as §1
Klebsiella pneumoniae [6] = assay: Antibacterial activity against Klebsiella pneumoniae 10-3 after 18 hrs by two fold serial dilution method; details: 10-3, 18 h; outline: as §1
Pseudomonas aeruginosa [7] = assay: Antibacterial activity against Pseudomonas aeruginosa ATCC 27853 after 18 hrs by two fold serial dilution method; details: ATCC 27853, 18 h; outline: as §1
Pseudomonas aeruginosa [8] = assay: Antibacterial activity against Pseudomonas aeruginosa 10-1 after 18 hrs by two fold serial dilution method; details: 10-1, 18 h; outline: as §1
Pseudomonas aeruginosa [9] = assay: Antibacterial activity against Pseudomonas aeruginosa 10-2 after 18 hrs by two fold serial dilution method; details: 10-2, 18 h; outline: as §1
Pseudomonas aeruginosa [10] = assay: Antibacterial activity against Pseudomonas aeruginosa 10-3 after 18 hrs by two fold serial dilution method; details: 10-3, 18 h; outline: as §1
Pseudomonas aeruginosa [11] = assay: Ratio of ciprofloxacin ED50 to compound ED50 for Pseudomonas aeruginosa 10-1 infected KM mouse systemic infection model
Pseudomonas aeruginosa [12] = assay: Ratio of gemifloxacin ED50 to compound ED50 for Pseudomonas aeruginosa 10-1 infected KM mouse systemic infection model
[13] = system: Staphylococcus epidermidis; assay: Antibacterial activity against methicillin-resistant Staphylococcus epidermidis 10-4 after 18 hrs by two fold serial dilution method; details: 10-4, 18 h
Outline: (§2)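 Agar two-fold serial dilution in melted Mueller-Hinton agar, 128 to 0.008 μg/mL. Plates inoculated with 10⁴ cfu, incubated 35 °C for 18 h. MIC taken as lowest concentration giving no visible growth on the plate.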

Staphylococcus aureus [14] = assay: Antibacterial activity against methicillin-resistant Staphylococcus aureus 10-2 infected KM mouse systemic infection model assessed as decrease in mouse mortality administered orally twice after 1 and 4 hrs post infection measured up to 7 days; details: 10-2, po
Outline: (§3)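 Strains grown on MH agar at 35 °C for 18 h, suspended in gastric mucin. Male KM mice (19–21 g), groups of 10, infected intraperitoneally with 0.5 mL at 5–10× MLD. Four oral dose levels per drug at 1 and 4 h post infection. Mortality followed 7 days; ED50 with 95% confidence limits by Bliss method.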

[15] = system: Staphylococcus epidermidis; assay: Antibacterial activity against methicillin-resistant Staphylococcus epidermidis 10-4 infected KM mouse systemic infection model assessed as decrease in mouse mortality administered orally twice after 1 and 4 hrs post infection measured up to 7 days; details: 10-4, po; outline: as §3
Escherichia coli [16] = assay: Antibacterial activity against Escherichia coli 10-2 infected KM mouse systemic infection model assessed as decrease in mouse mortality administered orally twice after 1 and 4 hrs post infection measured up to 7 days; details: 10-2, po; outline: as §3
Klebsiella pneumoniae [17] = assay: Antibacterial activity against Klebsiella pneumoniae 10-3 infected KM mouse systemic infection model assessed as decrease in mouse mortality administered orally twice after 1 and 4 hrs post infection measured up to 7 days; details: 10-3, po; outline: as §3
Pseudomonas aeruginosa [18] = assay: Antibacterial activity against Pseudomonas aeruginosa 10-1 infected KM mouse systemic infection model assessed as decrease in mouse mortality administered orally twice after 1 and 4 hrs post infection measured up to 7 days; details: 10-1, po; outline: as §3
[19] = system: Staphylococcus epidermidis; assay: Ratio of ciprofloxacin ED50 to compound ED50 for methicillin-resistant Staphylococcus epidermidis 10-4 infected KM mouse systemic infection model
[20] = system: Staphylococcus epidermidis; assay: Ratio of gemifloxacin ED50 to compound ED50 for methicillin-resistant Staphylococcus epidermidis 10-4 infected KM mouse systemic infection model
Enterococcus faecium [21] = assay: Antibacterial activity against Enterococcus faecium 09-1 after 18 hrs by two fold serial dilution method; details: 09-1, 18 h; outline: as §1
Staphylococcus aureus [22] = assay: Antibacterial activity against Staphylococcus aureus ATCC 25923 after 18 hrs by two fold serial dilution method; details: ATCC 25923, 18 h; outline: as §1
Staphylococcus aureus [23] = assay: Antibacterial activity against methicillin-resistant Staphylococcus aureus 10-1 after 18 hrs by two fold serial dilution method; details: 10-1, 18 h; outline: as §2
Staphylococcus aureus [24] = assay: Antibacterial activity against methicillin-resistant Staphylococcus aureus 10-2 after 18 hrs by two fold serial dilution method; details: 10-2, 18 h; outline: as §2
Staphylococcus aureus [25] = assay: Antibacterial activity against methicillin-resistant Staphylococcus aureus 10-3 after 18 hrs by two fold serial dilution method; details: 10-3, 18 h; outline: as §2
Staphylococcus aureus [26] = assay: Antibacterial activity against methicillin-resistant Staphylococcus aureus 10-4 after 18 hrs by two fold serial dilution method; details: 10-4, 18 h; outline: as §2
Staphylococcus aureus [27] = assay: Antibacterial activity against methicillin-sensitive Staphylococcus aureus 10-1 after 18 hrs by two fold serial dilution method; details: 10-1, 18 h; outline: as §1
Staphylococcus aureus [28] = assay: Antibacterial activity against methicillin-sensitive Staphylococcus aureus 10-2 after 18 hrs by two fold serial dilution method; details: 10-2, 18 h; outline: as §1
Staphylococcus aureus [29] = assay: Antibacterial activity against methicillin-sensitive Staphylococcus aureus 10-3 after 18 hrs by two fold serial dilution method; details: 10-3, 18 h; outline: as §1
Staphylococcus aureus [30] = assay: Antibacterial activity against methicillin-sensitive Staphylococcus aureus 10-4 after 18 hrs by two fold serial dilution method; details: 10-4, 18 h; outline: as §1
Staphylococcus aureus [31] = assay: Antibacterial activity against methicillin-sensitive Staphylococcus aureus 10-5 after 18 hrs by two fold serial dilution method; details: 10-5, 18 h; outline: as §1
Staphylococcus aureus [32] = assay: Antibacterial activity against methicillin-sensitive Staphylococcus aureus 10-6 after 18 hrs by two fold serial dilution method; details: 10-6, 18 h; outline: as §1
[33] = system: Staphylococcus epidermidis; assay: Antibacterial activity against methicillin-resistant Staphylococcus epidermidis 10-1 after 18 hrs by two fold serial dilution method; details: 10-1, 18 h; outline: as §2
[34] = system: Staphylococcus epidermidis; assay: Antibacterial activity against methicillin-resistant Staphylococcus epidermidis 10-2 after 18 hrs by two fold serial dilution method; details: 10-2, 18 h; outline: as §2
[35] = system: Staphylococcus epidermidis; assay: Antibacterial activity against methicillin-sensitive Staphylococcus epidermidis 10-1 after 18 hrs by two fold serial dilution method; details: 10-1, 18 h; outline: as §1
[36] = system: Staphylococcus epidermidis; assay: Antibacterial activity against methicillin-sensitive Staphylococcus epidermidis 10-2 after 18 hrs by two fold serial dilution method; details: 10-2, 18 h; outline: as §1
Streptococcus pneumoniae = assay: Antibacterial activity against Streptococcus pneumoniae 10-1 after 18 hrs by two fold serial dilution method; details: 10-1, 18 h; outline: as §1
Enterococcus faecium [37] = assay: Antibacterial activity against Enterococcus faecium 09-2 after 18 hrs by two fold serial dilution method; details: 09-2, 18 h; outline: as §1
Enterococcus faecium [38] = assay: Antibacterial activity against Enterococcus faecium 09-3 after 18 hrs by two fold serial dilution method; details: 09-3, 18 h; outline: as §1
Enterococcus faecium [39] = assay: Antibacterial activity against Enterococcus faecium 09-4 after 18 hrs by two fold serial dilution method; details: 09-4, 18 h; outline: as §1
Enterococcus faecium [40] = assay: Antibacterial activity against Enterococcus faecium 09-5 after 18 hrs by two fold serial dilution method; details: 09-5, 18 h; outline: as §1
Enterococcus faecium [41] = assay: Antibacterial activity against Enterococcus faecium 09-6 after 18 hrs by two fold serial dilution method; details: 09-6, 18 h; outline: as §1
Enterococcus faecalis [42] = assay: Antibacterial activity against Enterococcus faecalis 09-1 after 18 hrs by two fold serial dilution method; details: 09-1, 18 h; outline: as §1
Enterococcus faecalis [43] = assay: Antibacterial activity against Enterococcus faecalis 09-2 after 18 hrs by two fold serial dilution method; details: 09-2, 18 h; outline: as §1
Escherichia coli [44] = assay: Antibacterial activity against Escherichia coli ATCC 25922 after 18 hrs by two fold serial dilution method; details: ATCC 25922, 18 h; outline: as §1
Escherichia coli [45] = assay: Antibacterial activity against Escherichia coli 09-1 after 18 hrs by two fold serial dilution method; details: 09-1, 18 h; outline: as §1
Escherichia coli [46] = assay: Antibacterial activity against Escherichia coli 09-2 after 18 hrs by two fold serial dilution method; details: 09-2, 18 h; outline: as §1
Escherichia coli [47] = assay: Antibacterial activity against Escherichia coli 09-3 after 18 hrs by two fold serial dilution method; details: 09-3, 18 h; outline: as §1

NCC1CN(c2nc3c(cc2F)c(=O)c(C(=O)O)cn3C2CC2)C/C1=N\OC(F)F (racemic)
MIC (Escherichia coli [1]): 16 µg/mL (≈ 37.6 µM) | MIC (Escherichia coli [2]): 0.5 µg/mL (≈ 1.18 µM) | MIC (Escherichia coli [3]): 8 µg/mL (≈ 18.8 µM) | MIC (Klebsiella pneumoniae [4]): 32 µg/mL (≈ 75.2 µM) | MIC (Klebsiella pneumoniae [5]): 0.015 µg/mL (≈ 0.0353 µM) | MIC (Klebsiella pneumoniae [6]): 0.5 µg/mL (≈ 1.18 µM) | MIC (Pseudomonas aeruginosa [7]): 0.5 µg/mL (≈ 1.18 µM) | MIC (Pseudomonas aeruginosa [8]): 0.5 µg/mL (≈ 1.18 µM) | MIC (Pseudomonas aeruginosa [9]): 32 µg/mL (≈ 75.2 µM) | MIC (Pseudomonas aeruginosa [10]): 4 µg/mL (≈ 9.4 µM) | Ratio ED50 (Pseudomonas aeruginosa [11]): 5.2 | Ratio ED50 (Pseudomonas aeruginosa [12]): 6.1 | MIC [13]: 2 µg/mL (≈ 4.7 µM) | ED50 (Staphylococcus aureus [14]): 14.3 mg/kg | ED50 [15]: 16.9 mg/kg | ED50 (Escherichia coli [16]): 5.83 mg/kg | ED50 (Klebsiella pneumoniae [17]): 100 mg/kg | ED50 (Pseudomonas aeruginosa [18]): 21.3 mg/kg | Ratio ED50 [19]: 1.4 | Ratio ED50 [20]: 1.4 | MIC (Enterococcus faecium [21]): 32 µg/mL (≈ 75.2 µM) | MIC (Staphylococcus aureus [22]): 0.015 µg/mL (≈ 0.0353 µM) | MIC (Staphylococcus aureus [23]): 16 µg/mL (≈ 37.6 µM) | MIC (Staphylococcus aureus [24]): 1 µg/mL (≈ 2.35 µM) | MIC (Staphylococcus aureus [25]): 16 µg/mL (≈ 37.6 µM) | MIC (Staphylococcus aureus [26]): 32 µg/mL (≈ 75.2 µM) | MIC (Staphylococcus aureus [27]): 0.015 µg/mL (≈ 0.0353 µM) | MIC (Staphylococcus aureus [28]): 4 µg/mL (≈ 9.4 µM) | MIC (Staphylococcus aureus [29]): 0.06 µg/mL (≈ 0.141 µM) | MIC (Staphylococcus aureus [30]): 0.5 µg/mL (≈ 1.18 µM) | MIC (Staphylococcus aureus [31]): 0.008 µg/mL (≈ 0.0188 µM) | MIC (Staphylococcus aureus [32]): 0.06 µg/mL (≈ 0.141 µM) | MIC [33]: 4 µg/mL (≈ 9.4 µM) | MIC [34]: 0.25 µg/mL (≈ 0.588 µM) | MIC [35]: 64 µg/mL (≈ 150 µM) | MIC [36]: 32 µg/mL (≈ 75.2 µM) | MIC (Streptococcus pneumoniae): 0.03 µg/mL (≈ 0.0705 µM) | MIC (Enterococcus faecium [37]): 32 µg/mL (≈ 75.2 µM) | MIC (Enterococcus faecium [38]): 16 µg/mL (≈ 37.6 µM) | MIC (Enterococcus faecium [39]): 0.125 µg/mL (≈ 0.294 µM) | MIC (Enterococcus faecium [40]): 16 µg/mL (≈ 37.6 µM) | MIC (Enterococcus faecium [41]): 0.06 µg/mL (≈ 0.141 µM) | MIC (Enterococcus faecalis [42]): 4 µg/mL (≈ 9.4 µM) | MIC (Enterococcus faecalis [43]): 8 µg/mL (≈ 18.8 µM) | MIC (Escherichia coli [44]): 0.008 µg/mL (≈ 0.0188 µM) | MIC (Escherichia coli [45]): 16 µg/mL (≈ 37.6 µM) | MIC (Escherichia coli [46]): 32 µg/mL (≈ 75.2 µM) | MIC (Escherichia coli [47]): 16 µg/mL (≈ 37.6 µM)
